{"data": "Experimental data from different studies", "target": "Serine/threonine-protein kinase MARK1 (MARK1, Homo sapiens, UniProt Q9P0L2)", "note": "Lines come from different studies, so protocols differ."}
{"SMILES": "COCCOc1nc(-c2ccc(Cl)nc2)nc2c1CN(C(=O)c1ncn3ccccc13)CC2", "observed": "cell-free assay", "method": "competition with immobilised ligand", "tested at": "0.1 µM", "remaining binding [%]": 100}
{"SMILES": "N[C@H]1CCN(c2nccc(-c3cnn4ncccc34)n2)C1", "observed": "binding", "tested at": "1 µM", "remaining binding [%]": 100}
{"SMILES": "CNCc1ccccc1-c1csc([C@H](C)Nc2nc(C)nc3cc(OC)c(OC)cc23)c1", "observed": "cell-free assay", "method": "competition with immobilised ligand", "tested at": "1 µM", "remaining binding [%]": 100}
{"SMILES": "COc1cnc(Nc2cccc(S(N)(=O)=O)c2)nc1N1CCN(c2ccccc2)C(=O)C1", "observed": "binding", "method": "competition with immobilised ligand", "tested at": "1 µM", "remaining binding [%]": 95}
{"SMILES": "FC(F)(F)Oc1cccc(-c2cnc3ccc(-c4ccncc4)nn23)c1", "observed": "cell-free assay", "method": "competition with immobilised ligand", "tested at": "5 µM", "remaining binding [%]": 79}
{"SMILES": "CN(C)c1nccc(-c2cnc3ncccn23)n1", "observed": "binding", "tested at": "1 µM", "remaining binding [%]": 80}
{"SMILES": "Cc1cc(NC(=O)c2cccc(S(F)(F)(F)(F)F)c2)cc(-n2ccn3nc(-c4cccnc4)cc23)c1", "observed": "cell-free assay", "method": "competition with immobilised ligand", "tested at": "1 µM", "remaining binding [%]": 100}
{"SMILES": "C=CC(=O)N1CCC(C(=O)NCC(=O)N2CCN(c3nc(-c4cnc(N)nc4C(F)F)nc(N4CCOCC4)n3)CC2)CC1", "observed": "binding", "method": "competition with immobilised ligand", "tested at": "1 µM", "remaining binding [%]": 100}
{"SMILES": "CN(c1nccc(-c2cnn3ncccc23)n1)C1CC1", "observed": "binding", "tested at": "1 µM", "remaining binding [%]": 83}
{"SMILES": "Cc1cnc(Nc2ccc(C(=O)N3CCC(N4CCCC4)CC3)cc2)nc1-c1cc2ccccc2s1", "observed": "binding", "method": "competition with immobilised ligand", "tested at": "1 µM", "remaining binding [%]": 22}
{"SMILES": "C[C@@H]1CCN(c2nccc(-c3cnn4ncccc34)n2)C1", "observed": "binding", "tested at": "1 µM", "remaining binding [%]": 100}
{"SMILES": "CN(C)C(=O)Cn1cc(-c2nc([C@@](C)(c3ccc(-c4cnc(N)nc4)cc3)C3CC3)no2)cn1", "observed": "cell-free assay", "method": "competition with immobilised ligand", "tested at": "1 µM", "remaining binding [%]": 92}
{"SMILES": "C[C@@H](c1ccc(-n2cnc3c(N)ncnc32)cc1)N1CCc2nn(C)c(Cc3ccccc3)c2C1=O", "observed": "binding", "method": "competition with immobilised ligand", "tested at": "0.1 µM", "remaining binding [%]": 88}
{"SMILES": "CCS(=O)(=O)c1cc2cc(C[C@](O)(CC(C)(C)c3ccc(F)cc3C(N)=O)C(F)(F)F)[nH]c2cn1", "observed": "cell-free assay", "method": "competition with immobilised ligand", "tested at": "1 µM", "remaining binding [%]": 100}
{"SMILES": "O=C(c1ccc(Nc2ncc(Cl)c(-c3ccc(Cl)s3)n2)cc1)N1CCC(N2CCCC2)CC1", "observed": "binding", "method": "competition with immobilised ligand", "tested at": "1 µM", "remaining binding [%]": 24}
{"SMILES": "COc1cnc(Nc2cccc(S(N)(=O)=O)c2)nc1N1CCN(c2ccccc2)CC1", "observed": "binding", "method": "competition with immobilised ligand", "tested at": "1 µM", "remaining binding [%]": 100}
{"SMILES": "F[C@@H]1CCN(c2nccc(-c3cnn4ncccc34)n2)C1", "observed": "binding", "tested at": "1 µM", "remaining binding [%]": 100}
{"SMILES": "O=C(Nc1c[nH]nc1C(=O)NC1CCNCC1)c1cc(F)cc(F)c1", "observed": "binding", "method": "competition with immobilised ligand", "tested at": "1 µM", "remaining binding [%]": 100}
{"SMILES": "Nc1ncc2c(n1)-c1c([nH]c3ccc(C#CC4CC4)cc13)CCCC2", "observed": "binding", "method": "competition with immobilised ligand", "tested at": "1 µM", "remaining binding [%]": 98}
{"SMILES": "Cc1cnn2ncc(-c3ccnc(N(C)C)n3)c2c1", "observed": "binding", "tested at": "1 µM", "remaining binding [%]": 98}
{"SMILES": "O=C(c1ccc(Nc2nccc(-c3cc4ccccc4s3)n2)cc1)N1CCC(N2CCCC2)CC1", "observed": "binding", "method": "competition with immobilised ligand", "tested at": "1 µM", "remaining binding [%]": 62}
{"SMILES": "Cn1cc(Cl)c2c(Oc3c(F)cc(Nc4cc(Cl)nc(N)n4)cc3F)ccnc21", "observed": "cell-free assay", "method": "competition with immobilised ligand", "tested at": "0.1 µM", "remaining binding [%]": 100}
